Screening results (PubChem BioAssay)
CASP6 VEID inh = blocks human caspase-6 cleavage activity | inhibition, % at 12.5 µM | hit rate 0.53% among 350,000 | AID 686996 | purified caspase-6, Z-VEID-R110 cleavage fluorescence;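 active = mean inhibition across replicates at least about 35%, with every replicate also reaching that limit, limit read from the data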;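 also: 0% = median of neutral control wells and 100% = no fluorescence left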
MITF TRPM1 HTS = activators of MITF-driven TRPM1 promoter activity in SK-MEL-5 cells. hit rate 0.75% among 300,000. AID 588334. SK-MEL-5 TRPM1-promoter luciferase, 24 h; % of positive control, neutral wells = 0. activation, % at 12.5 µM;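 active = mean activation of at least 80% with every replicate also reaching 80%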;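 also: 0% = neutral control wells and 100% = parthenolide positive control wells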
esBAF inh = inhibitors of esBAF chromatin remodeling in mouse ES cells. Bmi1-luciferase knock-in reporter, 24 h; 100% = twice the neutral-well signal. reporter increase, % at 12.5 µM. AID 602393. hit rate 2% among 350,000; in the data active = activation above about 40%;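 also: 0% = median of the plate's neutral control wells and 100% = double that signal; a rise in the Bmi1 reporter signal indicates esBAF inhibition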
Wnt bcat act = activators of Wnt/beta-catenin signaling; Wnt/beta-catenin reporter cell assay, activator, plate reader; hit rate 1.2% among 300,000; activation, % at 9.35 µM; AID 743398; in the data active = activation above about 30%, passing the limit was not always enough;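 also: 0% = neutral control wells and 100% = positive control wells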
NSD2 HMT inh = NSD2 (human) methyltransferase inhibition. O96028. NSD2 peptide methylation, AlphaScreen, 120 min. inhibition, % at 12.5 µM. hit rate 0.54% among 310,000. AID 743445; in the data active = inhibition above about 50%
Target sequence (O96028 whole entry, looked up): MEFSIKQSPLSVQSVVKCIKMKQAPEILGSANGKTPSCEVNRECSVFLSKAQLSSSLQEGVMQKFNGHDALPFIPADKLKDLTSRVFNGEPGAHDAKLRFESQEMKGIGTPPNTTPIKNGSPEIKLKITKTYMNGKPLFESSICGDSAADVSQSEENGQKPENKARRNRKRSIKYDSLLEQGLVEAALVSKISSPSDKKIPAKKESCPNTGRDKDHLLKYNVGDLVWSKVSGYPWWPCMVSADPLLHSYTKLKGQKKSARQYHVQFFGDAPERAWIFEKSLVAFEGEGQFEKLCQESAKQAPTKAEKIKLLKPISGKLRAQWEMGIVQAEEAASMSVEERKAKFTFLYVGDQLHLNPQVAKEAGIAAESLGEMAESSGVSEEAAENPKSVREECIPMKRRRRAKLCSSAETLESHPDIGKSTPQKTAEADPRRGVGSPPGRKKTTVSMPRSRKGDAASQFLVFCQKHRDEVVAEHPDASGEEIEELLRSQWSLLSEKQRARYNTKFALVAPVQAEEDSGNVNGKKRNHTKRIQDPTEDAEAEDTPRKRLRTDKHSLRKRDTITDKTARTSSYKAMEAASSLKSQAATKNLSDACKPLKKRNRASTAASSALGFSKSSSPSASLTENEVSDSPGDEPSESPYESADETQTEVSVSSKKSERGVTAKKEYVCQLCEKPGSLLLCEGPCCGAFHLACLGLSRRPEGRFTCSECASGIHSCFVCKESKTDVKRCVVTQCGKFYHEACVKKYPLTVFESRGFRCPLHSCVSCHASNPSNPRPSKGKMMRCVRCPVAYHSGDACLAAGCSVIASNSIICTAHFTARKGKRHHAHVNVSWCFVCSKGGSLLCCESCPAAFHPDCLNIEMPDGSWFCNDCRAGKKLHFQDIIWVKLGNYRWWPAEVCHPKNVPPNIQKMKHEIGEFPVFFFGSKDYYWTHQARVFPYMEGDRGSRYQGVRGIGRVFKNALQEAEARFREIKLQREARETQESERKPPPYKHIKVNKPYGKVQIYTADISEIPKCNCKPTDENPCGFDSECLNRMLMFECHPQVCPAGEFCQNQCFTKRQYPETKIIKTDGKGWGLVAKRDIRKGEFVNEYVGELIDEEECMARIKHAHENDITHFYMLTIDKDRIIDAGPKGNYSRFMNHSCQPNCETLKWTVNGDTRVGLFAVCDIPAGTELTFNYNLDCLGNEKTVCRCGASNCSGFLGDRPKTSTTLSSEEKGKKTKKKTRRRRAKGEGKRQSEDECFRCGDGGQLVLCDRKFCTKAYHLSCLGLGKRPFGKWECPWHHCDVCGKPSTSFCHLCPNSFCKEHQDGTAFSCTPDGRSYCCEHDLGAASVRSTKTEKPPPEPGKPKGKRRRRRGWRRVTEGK
XiGFP reactiv = X-chromosome reactivation activator; XiGFP mouse fibroblasts, % GFP-positive cells imaging, 3 d; cells co-treated with 5-aza-dC sensitizer; scaled so ellipticine positive control = 100%; activation, % at 7.58 µM; hit rate 0.055% among 360,000; AID 743238;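 active = mean normalized replicate activation at least 10% and every replicate at or above 10%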;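 also: 0% = median of on-plate neutral control wells and 100% = ellipticine 6 µM median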
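Assay system – SV40-immortalized XiGFP fibroblast cells, line 68-5-11 · Buffer or medium – DMEM supplemented with 5-aza-dC as sensitizing agent · Dosing – one concentration, pinned · Benchmarks – positive control ellipticine, 6 µM final · Times – 3 days compound exposure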
Alpha artifact = counter-screen for NSD2 inhibitors: AlphaScreen artifacts | shares compounds with NSD2 HMT inh | AC35, µM (top dose mostly 10 µM), for inactives: top-dose activity change, negative = signal loss | hit rate 9.4% among 1,500 | AID 1053174 | AlphaScreen artifact counterscreen, preloaded methylated H4 peptide; call rule not given here
* hit, by the source's call; x = not tested or not shown; + = active, no number. The list is not random: actives were taken first. Their share in the collection is about 3%.

SMILES	CASP6 VEID inh	MITF TRPM1 HTS	esBAF inh	Wnt bcat act	NSD2 HMT inh	XiGFP reactiv	Alpha artifact
C[C@H]1CN([C@@H](C)CO)C(=O)c2cc(-c3ccc(C(=O)N(C)C)cc3)cnc2O[C@@H]1CN(C)C(=O)c1ccncc1	-1	x	-3	x	x	0	x
COc1ccccc1CN1CC(C(=O)NCc2ccc(C)c(F)c2)CCC1=O (configuration not stated)	-1	13	0	0	8	0	x
COc1cc(/C=C/[N+](=O)[O-])ccc1OCc1cccc(C(=O)O)c1	x	x	x	x	82*	x	-18%
C[C@@H]1CN([C@@H](C)CO)C(=O)c2cc(C#CCN(C)C)cnc2O[C@@H]1CN(C)C(=O)Nc1ccccc1F	1	x	-3	x	x	0	x
CCOC(=O)CNC(=O)N1CCC(CCC(=O)N(C)Cc2ccccc2)CC1	-1	-6	-1	1	65*	0	4%
Cc1nc(N)sc1-c1csc(Nc2ccc(Cl)cn2)n1	18	16	30	3	1	x	x
O=C1CN(S(=O)(=O)c2ccccc2)C[C@H]2[C@@H](c3ccc(C#Cc4ccccc4)cc3)[C@H](CO)N12	x	x	x	x	x	0	x
CCc1ccc2nc(N3C(=O)C(O)=C(C(=O)c4ccco4)C3c3cccs3)sc2c1 (configuration not stated)	x	61	29	x	x	x	x
CCCN1C[C@H](C)[C@H](OC)CN(C)C(=O)c2cc(NC(=O)CC)ccc2OC[C@H]1C	x	x	-7	x	x	0	x
CCc1ccc(-c2cc(C(=O)N/N=C/c3ccco3)[nH]n2)cc1	-1	37	x	3	4	0	x
CCN(CC)c1ccc(C(=C2C=CC(=[N+](CC)CC)C=C2)c2ccc(N(CC)CC)cc2)cc1	25	x	-87	-25	154*	0	0.43µM*
Nc1c(NCc2ccccc2)c(=O)[nH]c(=O)n1Cc1ccccc1	x	x	-7	x	x	x	x
CCCNC(=O)N1CC2(CCN(C(=O)CN(C)C)CC2)c2c(n(C)c3cc(OC)ccc23)[C@H]1CO	-2	x	x	x	x	0	x
Cc1ccc(NC(=O)NNC(=O)c2cc3ccccc3cc2O)cc1C	3	0	-4	-1	2	0	x
Nc1ccc2c(c1)C(=O)C(=O)c1ccccc1-2	x	-106	x	x	112*	x	-8%
O=C(C1CC1)N1[C@H](CO)[C@@H](c2ccccc2)C12CN(CCC(F)(F)F)C2	0	x	x	x	x	0	x
COc1ccc(/C=C/C(=O)c2ccc(OC)cc2OC)c(OC)c1	-1	3	23	-1	x	x	x
CC(C)CNc1cccc2c1S(=O)(=O)N(Cc1ccc(F)cc1)[C@@H](C)[C@H](c1ccccc1)O2	0	x	x	-1	x	0	x
CC1(C)Cc2ccccc2C2=NNC(=O)C2=N1	15	-95	-4	15	106*	0	3%
CCOc1ccc(-n2cnc3sc4c(c3c2=O)CCCC4)cc1	-1	x	x	-1	58*	0	0%
Oc1[nH]c2ccccc2c1/C=N/N1CCCCC1	x	0	x	2	4	0	x
O=C(NCc1ccco1)Nc1cccc([N+](=O)[O-])c1	x	-2	-3	0	52*	0	-1%
CCN(CC)CCCNc1cc(C)nc2cc(-c3cccs3)nn12	-3	22	x	0	62*	0	1%
Cn1c(N)c(C(=O)Nc2ccccc2F)sc1=S	-2	x	x	4	-1	0	x
CCc1sc(C(=O)Nc2nc(C)cs2)cc1C	1	31	-3	25	51*	0	-6%
SMILES	CASP6 VEID inh	MITF TRPM1 HTS	esBAF inh	Wnt bcat act	NSD2 HMT inh	XiGFP reactiv	Alpha artifact
CCOc1cc(/C=C2\C(=O)NN(c3ccccc3)C2=O)cc([N+](=O)[O-])c1O	37*	-8	x	-1	111*	0	-10%
Cc1ccc2nc(-c3ccccc3)cn2c1	x	-87	-85	x	x	x	x
COCc1ccc(C(=O)N(C)CC2CCCN(CCc3ccc(Cl)cc3)C2)o1 (configuration not stated)	-3	9	-2	-2	2	0	x
CCCC(=O)Nc1ccc2c(c1)C(=O)N(C)C[C@H](OC)[C@H](C)CN(C(=O)c1cnccn1)[C@H](C)CO2	4	x	-4	x	x	0	x
COC(=O)[C@H]1C[C@@]2(O)CN(S(=O)(=O)c3ccc(C)cc3)C[C@@]2(OC(=O)NC2CC2)C[C@H]1C(=O)OC	1	x	-6	-3	x	0	x
CC(=O)Nc1cccc2c1O[C@H](CN(C)C(=O)NC(C)C)[C@H](C)CN(C)C2=O	x	x	x	x	x	0	x
Cc1ccc(C)c(S(=O)(=O)N2CCCOC2CNC(=O)C(=O)NCc2cccnc2)c1 (configuration not stated)	-1	-7	-3	1	58*	0	2%
O=C(CSc1nc(-c2ccccc2)c(-c2ccccc2)o1)N1CCCCC1	1	x	x	-2	69*	0	-5%
C[C@@H]1CCCCO[C@@H](CN(C)Cc2ccccc2)[C@@H](C)CN([C@@H](C)CO)C(=O)c2cc(NS(=O)(=O)c3ccc(Cl)cc3)ccc2O1	0	x	5	x	x	0	x
CCCCn1c(NS(=O)(=O)c2ccccc2)c(S(=O)(=O)c2ccc(C)cc2)c2nc3ccccc3nc21	98*	-11	x	5	102*	0	-2%
CC(C)NCC#CCOc1ccc(Cl)cc1	-11	4	x	-1	53*	0	-3%
N/C(=N\OC(=O)c1ccc([N+](=O)[O-])cc1)c1ccc(Br)cc1	0	x	34	16	-3	0	x
CCOc1ccccc1N1CCN(C/C=C/c2ccc(N(C)C)cc2)CC1	x	4	0	x	69*	x	9.2µM*
O=C1CCN(Cc2ccccc2)N1	1	5	0	0	86*	0	1%
COc1ccc(N2C(=O)C3C(C2=O)C(C(=O)c2ccc(Cl)cc2)N2CCCC32)cc1 (configuration not stated)	-2	x	x	5	79*	0	-7%
Clc1ccc(OCCSc2ncccn2)c2ccccc12	x	41	20	14	-3	x	x
C[C@H](CO)N1C[C@H](C)[C@@H](CN(C)C(=O)C2CC2)Oc2ncc(C3=CCCC3)cc2C1=O	x	x	x	x	x	-1	x
COc1ccccc1C#Cc1ccc([C@H]2[C@@H](C#N)N(C(=O)C3CC3)[C@H]2CO)cc1	0	x	5	x	x	0	x
CC(C)Cn1c(N)c(C(=O)COC(=O)c2ccc([N+](=O)[O-])o2)c(=O)n(C)c1=O	6	-36	x	1	99*	0	-4%
CCCCOC(=O)c1ccc(NC(C)=O)cc1	x	x	20	-1	-1	x	x
CC(=O)Nc1ccc(S(=O)(=O)NCCSCc2c(Cl)cccc2Cl)cc1	x	-13	-2	-3	123*	x	-4%
CSc1ccccc1NC(=O)CN(C)C(=O)COc1ncnc2ccccc12	0	8	4	-2	56*	0	1%
Cc1cccc(C(=O)NCC(=O)OCc2nnc(-c3ccccc3)o2)c1	0	12	-1	7	+	0	-1%
